Test results published in ChEMBL document CHEMBL1123521, “Isozyme-specific enzyme inhibitors. 10. Adenosine 5'-triphosphate derivatives as substrates or inhibitors of methionine adenosyltransferases of rat normal and hepatoma tissues” (J Med Chem, 1986).

What was measured:
[1] = target: T1, S-adenosylmethionine synthetase (MAT 1 and MAT 2) (Rattus norvegicus) (UniProt P13444+P18298); experiment: (§1) Inhibitory potency against rat methionine adenosyltransferase was reported; assay type: protein assay
Procedure, shortened: (§2)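 MAT-T partly purified from rat Novikoff hepatoma cells grown intraperitoneally in rats: cytosol extract, DEAE-cellulose, stored at -20 °C, diluted 10-fold for use. Assay run in duplicate, 37 °C for 30 min, in 150 mM KCl–15 mM MgCl2–5 mM DTT–50 mM Tris-HCl pH 8.2 with 60 μM [14C]methionine. Inhibitors given as 1:1 Mg complexes at two levels of 1-5 × Ki, with six to eight Mg-ATP levels (0.5-4.0 × KM).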

[2] = target: T1, S-adenosylmethionine synthetase (MAT 1 and MAT 2) (Rattus norvegicus); experiment: Relative inhibitory potency T/II in rat methionine adenosyltransferase
[3] = target: S-adenosylmethionine synthase isoform type-2 (Rattus norvegicus) (UniProt P18298); experiment: Inhibitory potency against rat Methionine adenosyltransferase II
Procedure, shortened: (§3)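 MAT-II from rat kidney extract, taken through DEAE chromatography and diluted 10-fold daily. Duplicate 30-min incubations at 37 °C in 150 mM KCl–15 mM MgCl2–5 mM DTT–50 mM Tris-HCl pH 8.2 with 60 μM [14C]methionine. Mg-complexed inhibitor used at two levels (1-5 × Ki) against six to eight Mg-ATP levels (0.5-4.0 × KM). Product counted on phosphocellulose disks.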

[4] = target: S-adenosylmethionine synthase isoform type-1 (Rattus norvegicus) (UniProt P13444); experiment: Inhibitory potency against rat Methionine adenosyltransferase I
Procedure, shortened: (§4)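 Rat liver MAT-I, prepared free of MAT-II and MAT-III and diluted 5-fold. Duplicate assays at 37 °C, 30 min, in 150 mM KCl–7.5 mM MgSO4–2 mM DTT–50 mM HEPES pH 7.5 with 380 μM [14C]methionine. Two inhibitor levels (1:1 Mg complexes, 1-5 × Ki) run against six to eight Mg-ATP levels spanning 0.5-4.0 × KM. Ki taken from kinetic plots.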

[5] = system: CNc1nc2c(N)ncnc2n1C1O[C@H](COP(=O)(O)OP(=O)(O)OP(=O)(O)O)[C@@H](O)[C@H]1O; experiment: (§5) Inhibitory constant against rat kidney Methionine adenosyltransferase II; procedure, shortened: as §3
[6] = system: CSc1nc2c(N)ncnc2n1[C@@H]1O[C@H](COP(=O)(O)OP(=O)(O)OP(=O)(O)O)[C@@H](O)[C@H]1O; experiment: as §5; procedure, shortened: as §3
[7] = system: Nc1ncnc2c1ncn2C1O[C@H](COP(=O)(O)OP(=O)(O)OP(N)(=O)O)[C@@H](O)[C@H]1O; experiment: as §5; procedure, shortened: as §3
[8] = system: Nc1ncnc2c1ncn2[C@H]1C[C@H](O)[C@@H](COP(=O)(O)OP(=O)(O)OP(=O)(O)O)O1; experiment: as §5; procedure, shortened: as §3
[9] = system: Nc1ncnc2c1ncn2[C@@H]1O[C@H](COP(=O)(O)OP(=O)(O)OP(=O)(O)O)[C@@H](O)[C@H]1O; experiment: Inhibitory constant against rat kidney Methionine adenosyltransferase II, activity expressed as conc of Mg-ATP for half maximal velocity
Procedure, shortened: (§6)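 Kinetics at 37 °C for 30 min, in duplicate, in 50 mM Tris-HCl pH 8.2, 150 mM KCl, 15 mM MgCl2, 5 mM DTT. Enzyme was MAT-T from ascites-passaged Novikoff hepatoma cells or MAT-II from rat kidney, both DEAE-cellulose fractions, with 60 µM [14C]methionine. Inhibitors given as 1:1 Mg complexes at two levels against six to eight Mg-ATP levels (0.5–4.0 × KM). Product counted on phosphocellulose disks.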

[10] = system: Nc1ncnc2c1ncn2[C@@H]1O[C@H](COP(=O)(O)OP(=O)(O)OP(=O)(O)O)[C@@H](O)[C@H]1O; experiment: Inhibition of methionine adenosyltransferase in Novikoff Hepatoma(MAT-T), activity expressed as conc of Mg-ATP for half maximal velocity; assay type: protein assay; procedure, shortened: as §6
[11] = system: CNc1nc2c(N)ncnc2n1C1O[C@H](COP(=O)(O)OP(=O)(O)OP(=O)(O)O)[C@@H](O)[C@H]1O; experiment: (§7) […] rat Methionine adenosyltransferase was reported; assay type: protein assay; procedure, shortened: as §2
[12] = system: CSc1nc2c(N)ncnc2n1[C@@H]1O[C@H](COP(=O)(O)OP(=O)(O)OP(=O)(O)O)[C@@H](O)[C@H]1O; experiment: as §7; assay type: protein assay; procedure, shortened: as §2
[13] = target: T1, S-adenosylmethionine synthetase (MAT 1 and MAT 2) (Rattus norvegicus); experiment: Inhibitory potency against rat Methionine adenosyltransferase was reported; assay type: protein assay; procedure, shortened: as §2
[14] = target: T1, S-adenosylmethionine synthetase (MAT 1 and MAT 2) (Rattus norvegicus); experiment: Relative maximum velocity against rat Methionine adenosyltransferase was reported; assay type: protein assay
Procedure, shortened: (§8)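 Analogues at 1 mM tested as substrates of MAT-II (rat kidney) or MAT-T (Novikoff hepatoma), using 10 μL of enzyme stock per assay. Run at 37 °C for 30 min in Tris-HCl pH 8.2 with 150 mM KCl and 15 mM MgCl2, plus 60 μM [14C]methionine. Radiolabelled product bound to phosphocellulose disks and counted. Kinetic constants came from double-reciprocal plots.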

[15] = target: S-adenosylmethionine synthase isoform type-2 (Rattus norvegicus) (UniProt P18298); experiment: Relative maximum velocity against rat kidney Methionine adenosyltransferase II; procedure, shortened: as §8
[16] = target: S-adenosylmethionine synthase isoform type-2 (Rattus norvegicus) (UniProt P18298); experiment: Half maximal velocity relative to rat Methionine adenosyltransferase II
Procedure, shortened: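 DEAE-purified rat kidney MAT-II in 50 mM Tris-HCl pH 8.2, 150 mM KCl, 15 mM MgCl2, 5 mM DTT, with 60 µM [14C]methionine. Analogue checked for substrate activity at 1 mM using more enzyme. Incubated 37 °C for 30 min in duplicate. Acid-quenched product bound to phosphocellulose disks and counted; blanks lacked ATP. KM taken from linear double-reciprocal plots.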

[17] = target: S-adenosylmethionine synthase isoform type-1 (Rattus norvegicus) (UniProt P13444); experiment: Half maximal velocity relative to Methionine adenosyltransferase
Procedure, shortened: (§9)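 ATP analogues run as Mg complexes and checked for substrate activity at 1 mM with more enzyme (10 µL stock). Apparent KM from linear double-reciprocal plots. MAT-I: rat liver, 50 mM HEPES pH 7.5, 150 mM KCl, 7.5 mM MgSO4, 2 mM DTT, 380 µM [14C]methionine. MAT-II (rat kidney) and MAT-T (Novikoff hepatoma DEAE fraction): 50 mM Tris-HCl pH 8.2, 150 mM KCl, 15 mM MgCl2, 5 mM DTT, 60 µM [14C]methionine. 37 °C, 30 min, duplicates.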

[18] = target: T1, S-adenosylmethionine synthetase (MAT 1 and MAT 2) (Rattus norvegicus); experiment: Half maximal velocity relative to methionine adenosyltransferase; assay type: protein assay; procedure, shortened: as §9
[19] = system: Nc1ncnc2c1ncn2[C@H]1C[C@H](O)[C@@H](COP(=O)(O)OP(=O)(O)OP(=O)(O)O)O1; experiment: Inhibitory constant against rat liver Methionine adenosyltransferase I; procedure, shortened: as §4
[20] = system: Nc1ncnc2c1ncn2[C@@H]1O[C@H](COP(=O)(O)OP(=O)(O)OP(=O)(O)O)[C@@H](O)[C@H]1O; experiment: […] rat liver Methionine adenosyltransferase I, activity expressed as conc of Mg-ATP for half maximal velocity
Procedure, shortened: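 Rat liver MAT-I, free of MAT-II and MAT-III, was assayed in 50 mM HEPES pH 7.5, 150 mM KCl, 7.5 mM MgSO4, 2 mM DTT, with 380 µM [14C]methionine, at 37 °C for 30 min in duplicate. Mg-complexed inhibitor was used at two levels against six to eight Mg-ATP levels (0.5–4.0 × KM). Labelled product was captured on phosphocellulose and scintillation-counted; blanks lacked ATP.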

[21] = target: S-adenosylmethionine synthase isoform type-2 (Rattus norvegicus) (UniProt P18298); experiment: Relative maximum velocity against rat Methionine adenosyltransferase II; procedure, shortened: as §8
[22] = target: S-adenosylmethionine synthase isoform type-1 (Rattus norvegicus) (UniProt P13444); experiment: Relative maximum velocity against liver (MAT-I) in rat methionine adenosyltransferase was reported
Procedure, shortened: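 Substrate activity measured with rat liver MAT-I at 37 °C for 30 min, pH 7.5 HEPES buffer, with 380 μM [14C]methionine. ATP analogue at 1 mM, with a higher enzyme amount (10 μL stock). [14C]S-adenosylmethionine captured on phosphocellulose paper and counted by scintillation. Blanks lacked ATP. Constants taken from linear double-reciprocal plots.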

[23] = target: S-adenosylmethionine synthase isoform type-2 (Rattus norvegicus) (UniProt P18298); experiment: as §1; procedure, shortened: as §2

Chain of S-adenosylmethionine synthase isoform type-1 (Rattus norvegicus) (P13444 whole entry, canonical isoform): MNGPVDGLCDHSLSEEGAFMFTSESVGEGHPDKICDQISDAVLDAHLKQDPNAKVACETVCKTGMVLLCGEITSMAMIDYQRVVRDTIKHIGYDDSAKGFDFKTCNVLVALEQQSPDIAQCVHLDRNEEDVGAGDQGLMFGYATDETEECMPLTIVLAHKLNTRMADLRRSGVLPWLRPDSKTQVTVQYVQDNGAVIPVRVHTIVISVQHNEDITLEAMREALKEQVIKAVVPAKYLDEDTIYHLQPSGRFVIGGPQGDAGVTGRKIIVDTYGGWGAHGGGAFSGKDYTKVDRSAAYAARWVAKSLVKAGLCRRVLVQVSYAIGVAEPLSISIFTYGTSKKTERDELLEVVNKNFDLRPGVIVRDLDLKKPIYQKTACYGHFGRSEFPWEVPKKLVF
Chain of S-adenosylmethionine synthetase (MAT 1 and MAT 2) (Rattus norvegicus) (from UniProt P13444+P18298) (P18298 whole entry, looked up): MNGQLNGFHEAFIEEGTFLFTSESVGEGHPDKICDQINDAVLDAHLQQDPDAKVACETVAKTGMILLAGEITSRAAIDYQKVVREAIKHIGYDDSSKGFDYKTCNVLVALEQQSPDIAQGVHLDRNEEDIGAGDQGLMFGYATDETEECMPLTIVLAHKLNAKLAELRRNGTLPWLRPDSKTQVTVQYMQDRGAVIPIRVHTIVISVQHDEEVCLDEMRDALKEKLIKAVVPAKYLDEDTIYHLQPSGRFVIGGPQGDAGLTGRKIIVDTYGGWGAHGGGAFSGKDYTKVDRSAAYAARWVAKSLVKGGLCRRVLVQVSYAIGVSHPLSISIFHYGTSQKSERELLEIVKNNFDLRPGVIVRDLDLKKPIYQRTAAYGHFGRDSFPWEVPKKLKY
Chain of S-adenosylmethionine synthetase (MAT 1 and MAT 2) (Rattus norvegicus) (from UniProt P13444+P18298) (P13444 whole entry, looked up): as the sequence (P13444 whole entry, canonical isoform) above
Chain of S-adenosylmethionine synthase isoform type-2 (Rattus norvegicus) (P18298 whole entry, canonical isoform): as the sequence (P18298 whole entry, looked up) above
Chain of S-adenosylmethionine synthase isoform type-2 (Rattus norvegicus), P18298 (P18298 whole entry, canonical isoform): as the sequence (P18298 whole entry, looked up) above
Chain of S-adenosylmethionine synthase isoform type-1 (Rattus norvegicus), P13444 (P13444 whole entry, canonical isoform): as the sequence (P13444 whole entry, canonical isoform) above

CCCC(OP(=O)(O)OP(=O)(O)OP(=O)(O)O)[C@H]1O[C@@H](n2cnc3c(N)ncnc32)[C@H](O)[C@@H]1O (some centres undefined)
Inhibition potency [1]: 3.78
Inhibition potency T/II [2]: 1.3
Inhibition potency [3]: 2.92

CC(OP(=O)(O)OP(=O)(O)OP(=O)(O)O)[C@H]1O[C@@H](n2cnc3c(N)ncnc32)[C@H](O)[C@@H]1O (some centres undefined)
Inhibition potency [1]: 1.75
Inhibition potency [4]: 15.6
Inhibition potency T/II [2]: 2.4
Inhibition potency [3]: 0.74

CCCCNc1ncnc2c1ncn2C1O[C@H](COP(=O)(O)OP(=O)(O)OP(=O)(O)O)[C@@H](O)[C@H]1O (some centres undefined)
Inhibition potency T/II [2]: 2.5
Inhibition potency [3]: 0.26

S-adenosylmethionine synthase isoform type-2 (Rattus norvegicus), P18298
Km [5]: 160 µM
Km [6]: 100 µM
Km [7]: 3300 µM
Km [8]: 4000 µM
Km [9]: 140 µM

S-adenosylmethionine synthetase (MAT 1 and MAT 2) (Rattus norvegicus) (from UniProt P13444+P18298)
Km [10]: 140 µM
Km [11]: 230 µM
Km [12]: 200 µM

CO[C@H]1[C@@H](O)[C@H](n2cnc3c(N)ncnc32)O[C@@H]1COP(=O)(O)OP(=O)(O)OP(=O)(O)O
Inhibition potency [1]: 0.78
Inhibition potency T/II [2]: 0.95
Inhibition potency [3]: 0.82

CSc1nc2c(N)ncnc2n1[C@@H]1O[C@H](COP(=O)(O)OP(=O)(O)OP(=O)(O)O)[C@@H](O)[C@H]1O
Inhibition potency [13]: 0.7
Relative Vmax [14]: 7.3
Inhibition potency T/II [2]: 0.5
Relative Vmax [15]: 3.1
Inhibition potency [3]: 1.4

Nc1ncnc2c1ncn2[C@@H]1O[C@H](COP(=O)(O)OP(=O)(O)OP(=O)(O)O)[C@@H](O)[C@H]1O
Relative Vmax [16]: 100
Relative Vmax [17]: 100
Relative Vmax [18]: 100

Nc1ncnc2c1ncn2[C@@H]1O[C@H](COP(=O)(O)CP(=O)(O)OP(=O)(O)O)[C@@H](O)[C@H]1O
Inhibition potency [13]: 0.41
Inhibition potency T/II [2]: 0.89
Inhibition potency [3]: 0.46

S-adenosylmethionine synthase isoform type-1 (Rattus norvegicus), P13444
Km [19]: 1540 µM
Km [20]: 140 µM

Nc1ncnc2c1ncn2[C@@H]1O[C@H](COP(=O)(O)OP(=O)(O)NP(=O)(O)O)[C@@H](O)[C@H]1O
Inhibition potency [13]: 35
Inhibition potency T/II [2]: 1.4
Inhibition potency [3]: 25.5

CO[C@@H]1[C@H](O)[C@@H](COP(=O)(O)OP(=O)(O)OP(=O)(O)O)O[C@H]1n1cnc2c(N)ncnc21
Inhibition potency [1]: 0.82
Inhibition potency T/II [2]: 0.82
Inhibition potency [3]: 1

Nc1ncnc2c1ncn2[C@H]1C[C@H](O)[C@@H](COP(=O)(O)OP(=O)(O)OP(=O)(O)O)O1
Relative Vmax [21]: 6.5
Relative Vmax [22]: 26
Inhibition potency [4]: 0.091
Inhibition potency [3]: 0.035

CNc1nc2c(N)ncnc2n1C1O[C@H](COP(=O)(O)OP(=O)(O)OP(=O)(O)O)[C@@H](O)[C@H]1O (some centres undefined)
Relative Vmax [14]: 19
Inhibition potency [23]: 0.61
Inhibition potency T/II [2]: 0.69
Relative Vmax [15]: 37
Inhibition potency [3]: 0.88

Nc1ncnc2c1ncn2C1O[C@H](COP(=O)(O)OP(=O)(O)OP(N)(=O)O)[C@@H](O)[C@H]1O (some centres undefined)
Relative Vmax [15]: 97
Inhibition potency [3]: 0.042

CSc1nc(N)c2ncn([C@@H]3O[C@H](COP(=O)(O)OP(=O)(O)OP(=O)(O)O)[C@@H](O)[C@H]3O)c2n1
Inhibition potency [13]: 1.27
Inhibition potency T/II [2]: 5.5
Inhibition potency [3]: 0.23

Nc1ncnc2c1nc(SCCC(N)C(=O)O)n2C1O[C@H](COP(=O)(O)OP(=O)(O)OP(=O)(O)O)[C@@H](O)[C@H]1O (some centres undefined)
Inhibition potency [3]: 0.27
